Legend:
[1] = Stability in rat plasma under different storage conditions; assay type: in vitro ADME; conditions: n = 5
[2] = Pharmacokinetics in rats after intravenous and oral administration; assay type: in vivo, Sprague-Dawley rats; conditions: rat; for AUC(0-inf) / AUC(0-t) / C0 / MRT last / Vd / clearance / half-life / Cmax / bioavailability / Tmax: male, Sprague-Dawley, plasma; for half-life: t1/2, rat; for half-life / Tmax / AUCextr / t1/2: n = 3
How it was run: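 Male SD rats (220–250 g), fasted 12 h, with jugular vein cannulae placed 2 days earlier under pentobarbital. Groups of 3 received 5 mg/kg iv (2 mg/mL with 30% HP-β-CD) or 100 mg/kg po (10 mg/mL suspension in 0.5% CMC-Na). Plasma (50 μL) was mixed with terfenadine internal standard and analysed by MRM LC-MS/MS (calibration 1.00–1000 ng/mL). Parameters are mean ± SD.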

[3] = autosampler for 24 h (4 °C), spiked 2.00 ng/mL
[4] = autosampler for 24 h (4 °C), spiked 50.0 ng/mL
[5] = autosampler for 24 h (4 °C), spiked 800 ng/mL
[6] = long-term (30 days at -80 °C), spiked 2.00 ng/mL
[7] = long-term (30 days at -80 °C), spiked 50.0 ng/mL
[8] = long-term (30 days at -80 °C), spiked 800 ng/mL
[9] = three freeze/thaw cycles, spiked 2.00 ng/mL
[10] = three freeze/thaw cycles, spiked 50.0 ng/mL
[11] = three freeze/thaw cycles, spiked 800 ng/mL

C[C@@H]1CC[C@H]2[C@@H](C)C(=O)O[C@@H]3O[C@@]4(C)CC[C@@H]1[C@]32O4 [deoxyartemisinin, Deoxyartemisinin]
stability, measured concentration [1, 3]: 2.18 ± 0.10 ng/mL | stability, accuracy (%, RE) [1, 4]: 99.0% | stability, measured concentration [1, 4]: 53.9 ± 1.66 ng/mL | stability, accuracy (%, RE) [1, 5]: 99.0% | stability, measured concentration [1, 5]: 782 ± 26.3 ng/mL | stability, accuracy (%, RE) [1, 6]: 101.5% | stability, measured concentration [1, 6]: 2.03 ± 0.07 ng/mL | stability, accuracy (%, RE) [1, 7]: 108.4% | stability, measured concentration [1, 7]: 54.2 ± 1.91 ng/mL | stability, accuracy (%, RE) [1, 8]: 96.0% | stability, measured concentration [1, 8]: 768 ± 50.2 ng/mL | stability, measured concentration [1, 9]: 1.98 ± 0.08 ng/mL | stability, accuracy (%, RE) [1, 10]: 109.1% | stability, measured concentration [1, 10]: 52.3 ± 0.99 ng/mL | stability, accuracy (%, RE) [1, 11]: 109.1% | stability, measured concentration [1, 11]: 774 ± 16.0 ng/mL | AUC(0-inf) ([2]; iv, 5 mg/kg): 222 ± 47.1 ng·h/mL | AUC(0-t) ([2]; iv, 5 mg/kg): 219 ± 46.1 ng·h/mL | C0 ([2]; iv, 5 mg/kg): 1070 ± 173 ng/mL | MRT last ([2]; iv, 5 mg/kg): 40.3 ± 11 min | Vd ([2]; iv, 5 mg/kg): 48.3 ± 8 L/kg | clearance ([2]; iv, 5 mg/kg): 385 ± 74.5 mL/min/kg | half-life ([2]; iv, 5 mg/kg, i.v. 5 mg/kg): 67.2 ± 9.6 min | AUC(0-inf) ([2]; po, 100 mg/kg): 71 ± 14.1 ng·h/mL | AUC(0-t) ([2]; po, 100 mg/kg): 67.3 ± 14.2 ng·h/mL | Cmax ([2]; po, 100 mg/kg): 62.4 ± 31.3 ng/mL | MRT last ([2]; po, 100 mg/kg): 72.6 ± 23.3 min | bioavailability ([2]; po, 100 mg/kg): 1.6 ± 0.317% | Tmax ([2]; po, 100 mg/kg, p.o. 100 mg/kg): ~23.4 min | half-life ([2]; po, 100 mg/kg, p.o. 100 mg/kg): 67.2 ± 9.36 min | time after which the compound could not be detected in blood ([2]; i.v. 5 mg/kg): 8 h | AUCextr ([2]; i.v. 5 mg/kg): 1.33 ± 0.214% | t1/2 ([2]; i.v. 5 mg/kg, 5 mg/kg): 1.45 ± 0.059 h | time until which the compound was detectable in plasma (above LLOQ) ([2]; p.o. 100 mg/kg): 6 h | AUCextr ([2]; p.o. 100 mg/kg): 5.33 ± 1.92%

C[C@@H]1CC[C@H]2[C@@H](C)C(=O)O[C@@H]3O[C@@]4(C)CC[C@@H]1[C@]32OO4 [artemisinin, Artemisinin]
stability, accuracy (%, RE) [1, 3]: 95.7% | stability, measured concentration [1, 3]: 1.91 ± 0.02 ng/mL | stability, accuracy (%, RE) [1, 4]: 91.0% | stability, measured concentration [1, 4]: 45.5 ± 0.66 ng/mL | stability, accuracy (%, RE) [1, 5]: 97.1% | stability, measured concentration [1, 5]: 777 ± 6.68 ng/mL | stability, accuracy (%, RE) [1, 6]: 97.3% | stability, measured concentration [1, 6]: 1.95 ± 0.02 ng/mL | stability, accuracy (%, RE) [1, 7]: 91.3% | stability, measured concentration [1, 7]: 45.7 ± 1.46 ng/mL | stability, accuracy (%, RE) [1, 8]: 95.2% | stability, measured concentration [1, 8]: 762 ± 9.29 ng/mL | stability, accuracy (%, RE) [1, 9]: 95.2% | stability, measured concentration [1, 9]: 1.90 ± 0.02 ng/mL | stability, accuracy (%, RE) [1, 10]: 95.2% | stability, measured concentration [1, 10]: 47.6 ± 0.52 ng/mL | stability, accuracy (%, RE) [1, 11]: 96.3% | stability, measured concentration [1, 11]: 770 ± 9.11 ng/mL | AUC(0-inf) ([2]; iv, 5 mg/kg): 130 ± 39.1 ng·h/mL | AUC(0-t) ([2]; iv, 5 mg/kg): 129 ± 38.9 ng·h/mL | C0 ([2]; iv, 5 mg/kg): 700 ± 166 ng/mL | MRT last ([2]; iv, 5 mg/kg): 24.5 ± 3.96 min | Vd ([2]; iv, 5 mg/kg): 45.1 ± 12.3 L/kg | clearance ([2]; iv, 5 mg/kg): 674 ± 174 mL/min/kg | half-life ([2]; iv, 5 mg/kg, i.v. 5 mg/kg): 46.2 ± 3.6 min | AUC(0-inf) ([2]; po, 100 mg/kg): 318 ± 21.6 ng·h/mL | AUC(0-t) ([2]; po, 100 mg/kg): 309 ± 22.3 ng·h/mL | Cmax ([2]; po, 100 mg/kg): 65.1 ± 10.4 ng/mL | MRT last ([2]; po, 100 mg/kg): 208 ± 14.9 min | bioavailability ([2]; po, 100 mg/kg): 12.2 ± 0.832% | Tmax ([2]; po, 100 mg/kg, p.o. 100 mg/kg): 79.8 ± 34.8 min | half-life ([2]; po, 100 mg/kg, p.o. 100 mg/kg): 133 ± 15 min | time after which the compound could not be detected in blood ([2]; i.v. 5 mg/kg): 4 h | AUCextr ([2]; i.v. 5 mg/kg): 0.967 ± 0.110% | t1/2 ([2]; i.v. 5 mg/kg, 5 mg/kg): 0.773 ± 0.0598 h | time until which the compound was detectable in plasma (above LLOQ) ([2]; p.o. 100 mg/kg): 12 h | AUCextr ([2]; p.o. 100 mg/kg): 2.89 ± 0.999%

Source: PMC7808142 (ACS Omega, 2020)
